The assay has as its target Muscarinic acetylcholine receptor M3 (Rattus norvegicus) (UniProt P08483). The assay is described as follows: rat M3 positive allosteric modulation check – CHO cells, calcium flux, selectivity assay for M5 PAM discovery project (AID 651931). The procedure, abridged:
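Test system: Fluo-4-loaded stable M3 CHO-K1 cells; Buffer or medium: HBSS, pH 7.4, plus 2.5 mM probenecid and 20 mM HEPES; Reagent: acetylcholine, EC20; Compound: 0.3% final DMSO; Schedule: 1.5 min compound pre-incubation, 50 s ACh exposure, 25 °C read; Technique: Fluo-4 calcium flux; Read-out: % of maximal ACh response.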

Activity calls are given as the source filed them. The rule behind the calls is not given here.

Here are results for one compound from PubChem BioAssay AID651931 (Vanderbilt Specialized Chemistry Center, 2012).

Sequence of Muscarinic acetylcholine receptor M3 (Rattus norvegicus) (P08483 whole entry, looked up): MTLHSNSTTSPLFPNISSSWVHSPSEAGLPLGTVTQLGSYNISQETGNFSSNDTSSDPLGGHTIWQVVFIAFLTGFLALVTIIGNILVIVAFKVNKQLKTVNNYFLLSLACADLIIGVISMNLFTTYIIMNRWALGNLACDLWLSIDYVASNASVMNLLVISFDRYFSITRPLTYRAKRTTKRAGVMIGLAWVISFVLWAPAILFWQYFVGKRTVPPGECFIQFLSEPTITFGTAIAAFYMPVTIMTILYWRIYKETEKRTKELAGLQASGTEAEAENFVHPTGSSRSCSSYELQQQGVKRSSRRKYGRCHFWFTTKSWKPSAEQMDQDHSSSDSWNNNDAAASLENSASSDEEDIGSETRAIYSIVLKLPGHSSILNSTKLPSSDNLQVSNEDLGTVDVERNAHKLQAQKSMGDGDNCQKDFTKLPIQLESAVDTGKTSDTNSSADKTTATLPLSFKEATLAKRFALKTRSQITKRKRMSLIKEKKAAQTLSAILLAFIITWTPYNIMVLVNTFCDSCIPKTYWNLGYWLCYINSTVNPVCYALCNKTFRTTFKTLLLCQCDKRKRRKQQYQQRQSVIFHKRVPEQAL

For `O=C1C(=O)N(CCOc2ccccc2)c2ccc(OC(F)(F)F)cc21`, the outcome was inactive.
